Published values collected from several papers.
MTNR1A: Melatonin receptor type 1A (MTNR1A, Homo sapiens, UniProt P48039)
FLT3: Receptor-type tyrosine-protein kinase FLT3 (FLT3, Homo sapiens, UniProt P36888)

Structure (SMILES) | target | test | setting | quantity | result
COC(=O)c1ccc(CSc2nnc(C3CC3)[nH]2)cc1 | MTNR1A | cAMP, agonist, luciferase |  | EC50 | 0.777 µM
NC(=O)c1ccc(Nc2nccc(NC3CCCCC3)n2)cc1 | FLT3 | enzyme activity, inhibitor |  | IC50 | 0.014 µM
Cc1cnc(-c2ccc(-c3ccc(NC(=O)Nc4c(F)cc(F)cc4F)cc3F)c3c2C(=O)NC3)[nH]1 | Tyrosine-protein kinase receptor Tie-1 (TIE1, Homo sapiens, UniProt P35590) | binding, competition with immobilised ligand |  | Kd | 0.018 µM
COc1ccc(CN(C)C(=O)c2cc(F)c[nH]2)cc1O | MTNR1A | cAMP, agonist, luciferase |  | EC50 | 0.0211 µM
Cc1cc2nc3c(=O)[nH]c(=O)nc-3n(C[C@H](O)[C@H](O)[C@H](O)COP(=O)(O)OP(=O)(O)OC[C@H]3O[C@@H](n4cnc5c(N)ncnc54)[C@H](O)[C@@H]3O)c2cc1C | Annexin A7 (Homo sapiens, UniProt P20073) | binding | lysate | Kd | 0.03 µM
CCc1ccc2scc(CCNC(C)=O)c2c1 | MTNR1A | β-arrestin recruitment, agonist |  | EC50 | 0.012 µM
COc1ccc(Br)c(CNc2cccnc2)c1 | MTNR1A | cell-free assay |  | Ki | 0.347 µM
COc1cc2c(CCNC(C)=O)c[nH]c2cc1I | MTNR1A | GTPγS binding, agonist, radiometric | cell membranes | EC50 | 0.01 µM
c1ccc(-c2cccc(Nc3nccc(NC4CCCCC4)n3)c2)nc1 | FLT3 | enzyme activity, inhibitor |  | IC50 | 1.71 µM
Cc1cc(Nc2cc3ncccc3c(N[C@@H]3C[C@H]4CC[C@@H](C3)N4CCC#N)n2)n[nH]1 | FLT3 | binding, competition with immobilised ligand |  | Kd | 0.04 µM
CC(C)Nc1ccnc(Nc2cccc(-c3cnccn3)c2)n1 | FLT3 | enzyme activity, inhibitor |  | IC50 | 0.011 µM
COc1ccc2ncn(CCNC(C)=O)c2c1 | MTNR1A | cAMP, agonist, TR-FRET |  | EC50 | 1.12 µM
